Measured values from ChEMBL document CHEMBL3217744, “Non-iminosugar glucocerebrosidase small molecule chaperones” (Medchemcomm, 2012).
Values belong to the molecule of their own block, whether it stands above or below them. Active and inactive are the calls of the source. No cut-off for these calls is given here.

How the values were obtained:
[1] = test system: T1, Lysosomal acid glucosylceramidase (Homo sapiens), P04062 [N409S]; assay: (§1) Inhibition of glucocerebrosidase N370S mutant in spleen homogenates of patient with Gaucher disease using resorufin-beta-D-glucopyranoside as substrate after 20 mins fluorescence assay; assay type: tissue-based
T1 sequence (whole entry): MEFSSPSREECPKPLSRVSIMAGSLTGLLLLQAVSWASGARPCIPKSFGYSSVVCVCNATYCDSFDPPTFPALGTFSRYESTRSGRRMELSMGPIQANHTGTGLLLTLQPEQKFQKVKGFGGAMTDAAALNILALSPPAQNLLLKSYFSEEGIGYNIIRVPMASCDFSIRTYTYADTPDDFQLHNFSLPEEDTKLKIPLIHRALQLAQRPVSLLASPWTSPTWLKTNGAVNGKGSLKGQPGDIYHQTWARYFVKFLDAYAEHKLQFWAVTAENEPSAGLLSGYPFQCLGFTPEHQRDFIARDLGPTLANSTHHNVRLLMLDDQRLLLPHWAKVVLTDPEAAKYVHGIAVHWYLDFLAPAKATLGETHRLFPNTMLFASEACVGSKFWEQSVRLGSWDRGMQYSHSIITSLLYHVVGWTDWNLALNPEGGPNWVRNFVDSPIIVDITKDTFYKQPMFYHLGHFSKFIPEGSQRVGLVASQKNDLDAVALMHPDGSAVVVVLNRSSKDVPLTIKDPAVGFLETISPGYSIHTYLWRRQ

[2] = biological target: T2, Lysosomal acid glucosylceramidase (Homo sapiens, UniProt P04062, N409S); assay: as §1; assay type: tissue-based
[3] = biological target: Somatostatin receptor type 4 (Homo sapiens, UniProt P31391); assay: Binding affinity to human SST4 receptor
Mus musculus [4] = assay: Tmax in C57BL/6 mouse at 30 mg/kg, ip after 24 hrs; assay type: ADME, organism-based; design: dose 30 mg/kg, route intraperitoneal; settings: in vivo
Summary of the method: (§2)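 Male C57BL/6 mice (20-21 g), single IP dose of 30 mg/kg at 3 mg/mL, 10 mL/kg, in 5% DMAC/5% Solutol HS 15/90% 10 mM pH 7.4 phosphate buffer; n=3 per time point. Retro-orbital blood into K2EDTA under isoflurane, pre-dose to 24 h. Plasma protein-precipitated with acetonitrile containing testosterone internal standard; LC-MS/MS positive ESI MRM; calibration 1.00-10000 ng/mL.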

[5] = Plasma concentration in C57BL/6 mouse at 30 mg/kg, ip after 24 hrs; assay type: ADME, organism-based; design: dose 30 mg/kg, route intraperitoneal; summary of the method: as §2
Mus musculus [6] = assay: AUClast in C57BL/6 mouse at 30 mg/kg, ip after 24 hrs; assay type: ADME, organism-based, Plasma; design: time < 24 hr, dose 30 mg/kg, route intraperitoneal; settings: in vivo; summary of the method: as §2
Mus musculus [7] = assay: Cmax in C57BL/6 mouse at 30 mg/kg, ip after 24 hrs; assay type: ADME, organism-based; design: dose 30 mg/kg, route intraperitoneal; settings: in vivo; summary of the method: as §2
Mus musculus [8] = assay: AUC (infinity) in C57BL/6 mouse at 30 mg/kg, ip after 24 hrs; assay type: ADME, organism-based, Plasma; design: time infinity, dose 30 mg/kg, route intraperitoneal; settings: in vivo; summary of the method: as §2
[9] = Plasma concentration in C57BL/6 mouse at 30 mg/kg, ip after 0.5 hrs; assay type: ADME, organism-based; design: dose 30 mg/kg, route intraperitoneal; summary of the method: as §2
Mus musculus [10] = assay: Half life in C57BL/6 mouse at 30 mg/kg, ip after 24 hrs; assay type: ADME, organism-based; design: dose 30 mg/kg, route intraperitoneal; settings: in vivo; summary of the method: as §2
[11] = Plasma concentration in C57BL/6 mouse at 30 mg/kg, ip after 0.25 hrs; assay type: ADME, organism-based; design: dose 30 mg/kg, route intraperitoneal; summary of the method: as §2
[12] = Plasma concentration in C57BL/6 mouse at 30 mg/kg, ip after 8 hrs; assay type: ADME, organism-based; design: dose 30 mg/kg, route intraperitoneal; summary of the method: as §2
[13] = test system: T1, Lysosomal acid glucosylceramidase (Homo sapiens), P04062 [N409S]; assay: Induction of glucocerebrosidase N370S mutant translocation in fibroblasts of patient with Gaucher disease assessed as co-localization of LAMP-1 in lysosomes at 1 uM after 5 days by laser scanning confocal microscopic analysis
Summary of the method: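 Gaucher patient fibroblasts on chamber slides, treated 5 days with compound. Cells fixed in 3% paraformaldehyde and permeabilized with 0.1% Triton-X. Stained with anti-LAMP-1 (1:100) and anti-GCase R386 (1:500), then Alexa-488/555 secondaries and DAPI. Imaged by confocal laser scanning at identical laser settings; collapsed z-stacks.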

[14] = Plasma concentration in C57BL/6 mouse at 30 mg/kg, ip after 2 hrs; assay type: ADME, organism-based; design: dose 30 mg/kg, route intraperitoneal; summary of the method: as §2
[15] = Plasma concentration in C57BL/6 mouse at 30 mg/kg, ip after 12 hrs; assay type: ADME, organism-based; design: dose 30 mg/kg, route intraperitoneal; summary of the method: as §2
[16] = Plasma concentration in C57BL/6 mouse at 30 mg/kg, ip after 0.083 hrs; assay type: ADME, organism-based; design: dose 30 mg/kg, route intraperitoneal; summary of the method: as §2
[17] = Plasma concentration in C57BL/6 mouse at 30 mg/kg, ip after 4 hrs; assay type: ADME, organism-based; design: dose 30 mg/kg, route intraperitoneal; summary of the method: as §2
[18] = biological target: T2, Lysosomal acid glucosylceramidase; assay: Inhibition of glucocerebrosidase N370S mutant in spleen homogenates of patient with Gaucher disease using resorufin-beta-D-glucopyranoside as substrate after 60 mins fluorescence assay; assay type: tissue-based
[19] = Plasma concentration in C57BL/6 mouse at 30 mg/kg, ip after 1 hr; assay type: ADME, organism-based; design: dose 30 mg/kg, route intraperitoneal; summary of the method: as §2

Sequence of Somatostatin receptor type 4 (P31391 whole entry): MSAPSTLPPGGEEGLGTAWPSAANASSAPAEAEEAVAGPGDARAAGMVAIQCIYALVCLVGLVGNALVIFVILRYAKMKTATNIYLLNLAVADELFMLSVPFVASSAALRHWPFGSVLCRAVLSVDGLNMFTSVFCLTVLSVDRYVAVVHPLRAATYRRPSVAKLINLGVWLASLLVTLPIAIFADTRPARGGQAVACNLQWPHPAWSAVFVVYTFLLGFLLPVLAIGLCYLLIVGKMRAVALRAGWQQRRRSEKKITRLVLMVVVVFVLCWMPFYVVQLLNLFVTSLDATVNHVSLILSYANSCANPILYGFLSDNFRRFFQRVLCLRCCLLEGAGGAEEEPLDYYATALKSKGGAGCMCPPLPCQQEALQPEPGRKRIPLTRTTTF

Structure (SMILES): CCCCNC(=S)NCCCN(Cc1ccc(Cl)c(Cl)c1)c1ccc(Br)cn1
- inhibition [1]: inactive

Structure (SMILES): S=C(NCCCc1cnc[nH]1)NCCCN(Cc1ccc(Cl)cc1)c1ccc(-c2ccccc2)cn1
- IC50 [2]: 1300 nM

Structure (SMILES): S=C(NCCCNc1ccc(Br)cn1)NCCCc1c[nH]cn1
- IC50 [2]: 46000 nM
- Ki [3]: 690 nM

Structure (SMILES): O=C(NCCCc1c[nH]cn1)NCCCN(Cc1ccc(Cl)c(Cl)c1)c1ccc(Br)cn1
- IC50 [2]: 600 nM

Structure (SMILES): S=C(NCCCc1c[nH]cn1)NCCN(Cc1ccc(Cl)c(Cl)c1)c1ccc(Br)cn1
- IC50 [2]: 2100 nM

Structure (SMILES): S=C(NCCCc1c[nH]cn1)NCCCN(Cc1ccc(Cl)c(Cl)c1)c1ccc(Br)cn1
- Tmax (Mus musculus [4]): 1 h
- concentration at 24 h [5]: 0.02 µM
- AUClast (Mus musculus [6]): 20600 ng·h/mL
- Cmax (Mus musculus [7]): 3553 ng/mL
- AUC (Mus musculus [8]): 20700 ng·h/mL
- concentration at 0.5 h [9]: 4.84 µM
- t1/2 (Mus musculus [10]): 2.57 h
- concentration at 0.25 h [11]: 4.24 µM
- concentration at 8 h [12]: 1.35 µM
- Activity [13]: Active
- concentration at 2 h [14]: 6.17 µM
- concentration at 12 h [15]: 0.2 µM
- IC50 [2]: 600 nM
- concentration at 0.083 h [16]: 3.03 µM
- concentration at 4 h [17]: 4.29 µM
- IC50 [18]: 580 nM
- concentration at 1 h [19]: 6.39 µM

Structure (SMILES): NCCCNC(=S)NCCCN(Cc1ccc(Cl)cc1)c1ccc(Br)cn1
- IC50 [2]: 45000 nM

Structure (SMILES): S=C(NCCCc1c[nH]cn1)NCCCN(Cc1ccc(Cl)cc1)c1ccc(Br)cn1
- IC50 [2]: 1200 nM

Structure (SMILES): CN(CCCc1cnc[nH]1)C(=S)NCCCN(Cc1ccc(Cl)cc1)c1ccc(Br)cn1
- IC50 [2]: 18000 nM
- Ki [3]: 26 nM

Structure (SMILES): CN(CCCN(Cc1ccc(Cl)cc1)c1ccc(Br)cn1)C(=S)NCCCc1cnc[nH]1
- IC50 [2]: 2800 nM
- Ki [3]: 19 nM

Structure (SMILES): OC[C@H]1CNC[C@@H](O)[C@@H]1O
- Activity [13]: Active

Second part, the molecule after the results:

- IC50 [2]: 800 nM
Structure (SMILES): S=C(NCCCCN(Cc1ccc(Cl)cc1)c1ccc(Br)cn1)NCCCc1cnc[nH]1

- IC50 [2]: 4000 nM
Structure (SMILES): S=C(NCCCc1cnc[nH]1)NCCCN(Cc1ccc(Cl)cc1)c1cc(-c2ccccc2)ccn1

- IC50 [2]: 5800 nM
Structure (SMILES): S=C(NCCCc1c[nH]cn1)NCCCN(Cc1ccccc1)c1ccc(Br)cn1

- IC50 [2]: 8200 nM
Structure (SMILES): CCCCN(CCCNC(=S)NCCCc1c[nH]cn1)c1ccc(Br)cn1

- IC50 [2]: 2800 nM
Structure (SMILES): S=C(NCCCc1cnc[nH]1)NCCCN(CCc1ccccc1)c1ccc(Br)cn1

- IC50 [2]: 18300 nM
Structure (SMILES): S=C(NCCCN(Cc1ccc(Cl)c(Cl)c1)c1ccc(Br)cn1)NCCc1c[nH]cn1

- IC50 [2]: 7300 nM
Structure (SMILES): S=C(NCCCc1c[nH]cn1)NCCCN(Cc1ccc(Cl)c(Cl)c1)c1ccccn1

- IC50 [2]: 2000 nM
Structure (SMILES): S=C(NCCCc1cnc[nH]1)NCCCN(CCc1ccc(Cl)cc1)c1ccc(Br)cn1

- Activity [13]: Active
- IC50 [2]: 1300 nM
- Ki [3]: 160 nM
Structure (SMILES): S=C(NCCCc1cnc[nH]1)NCCCN(Cc1ccc(Cl)cc1)c1ccc(Br)cc1

- IC50 [2]: 1000 nM
Structure (SMILES): O=C(NCCCc1cnc[nH]1)NCCCN(Cc1ccc(Cl)cc1)c1ccc(Br)cn1

- inhibition [1]: inactive
Structure (SMILES): CC(=O)NCCCNC(=S)NCCCN(Cc1ccc(Cl)cc1)c1ccc(Br)cn1
